ChEMBL document CHEMBL1138216, “Design and synthesis of novel derivatives of the muscarinic agonist tetra(ethylene glycol)(3-methoxy-1,2,5-thiadiazol-4-yl) [3-(1-methyl-1,2,5,6-tetrahydropyrid-3-yl)-1,2,5-thiadiazol-4-yl] ether (CDD-0304): effects of structural modifications on the binding and activity at muscarinic receptor …” (J Med Chem, 2006)
Residue numbers refer to the chain shown, from its start. Calls of active or inactive are those of the source. The calls are words filed in the database; no cut-off is given here.

Legend:
[1] = tested on: Rattus norvegicus; test: Antipsychotic activity in Sprague-Dawley rat assessed as ability to reverse apomorphine effect on prepulse inhibition of the startle response at 1 mg/kg, sc; type: functional, organism-based; set-up: dose 1 mg/kg
Outline: (§1)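 Male Sprague-Dawley rats, 250-300 g, habituated a day before. Drug in water or saline sc (1 mL/kg) 25 min, apomorphine 1.0 mg/kg 5 min pre-test; muscarinic agonists 0.1-3 mg/kg. Session of 15 each pulse-alone (120 dB, 100 ms) and pulse preceded 200 ms by 20 ms prepulse 12 dB above 70 dB background; 12 rats/group; %PPI calculated.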

[2] = target: Muscarinic acetylcholine receptor M1 (Homo sapiens, UniProt P11229, Q185E); type: functional, cell-based, L929
[3] = tested on: T1, Muscarinic acetylcholine receptor M1 (Homo sapiens), P11229 [Q185E]; test: Agonist activity at human M1 receptor Q185E mutant expressed in A9 L cells assessed as stimulation of phosphoinositide hydrolysis relative to carbachol; type: functional, cell-based; conditions: L929
T1 sequence (whole entry): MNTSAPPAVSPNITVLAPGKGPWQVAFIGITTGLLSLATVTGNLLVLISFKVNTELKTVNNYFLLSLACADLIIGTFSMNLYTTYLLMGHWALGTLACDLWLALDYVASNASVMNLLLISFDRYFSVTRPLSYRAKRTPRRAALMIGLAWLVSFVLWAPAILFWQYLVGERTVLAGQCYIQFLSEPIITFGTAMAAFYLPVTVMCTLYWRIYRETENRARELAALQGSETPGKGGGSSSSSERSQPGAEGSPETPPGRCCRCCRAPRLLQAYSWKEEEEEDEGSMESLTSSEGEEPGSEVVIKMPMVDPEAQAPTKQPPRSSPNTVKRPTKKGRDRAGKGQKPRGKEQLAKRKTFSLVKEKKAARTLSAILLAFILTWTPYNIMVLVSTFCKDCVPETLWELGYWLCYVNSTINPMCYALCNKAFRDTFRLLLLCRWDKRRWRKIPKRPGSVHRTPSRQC
Outline: (§2)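 A9 L cells stably expressing the receptor, seeded 24 h, labelled overnight with 10 µCi/mL [3H]inositol in inositol-free DMEM; ligands in HBSS with 10 mM LiCl, 20 mM HEPES, 37 °C, 1 h; formic acid extraction, inositol phosphates counted by SPA beads.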

[4] = target: T2, Muscarinic acetylcholine receptor M4 (Homo sapiens, UniProt P08173); test: Activity at human M4 receptor assessed as inhibition of forskolin-stimulated cAMP accumulation; type: functional
T2 sequence (P08173 whole entry): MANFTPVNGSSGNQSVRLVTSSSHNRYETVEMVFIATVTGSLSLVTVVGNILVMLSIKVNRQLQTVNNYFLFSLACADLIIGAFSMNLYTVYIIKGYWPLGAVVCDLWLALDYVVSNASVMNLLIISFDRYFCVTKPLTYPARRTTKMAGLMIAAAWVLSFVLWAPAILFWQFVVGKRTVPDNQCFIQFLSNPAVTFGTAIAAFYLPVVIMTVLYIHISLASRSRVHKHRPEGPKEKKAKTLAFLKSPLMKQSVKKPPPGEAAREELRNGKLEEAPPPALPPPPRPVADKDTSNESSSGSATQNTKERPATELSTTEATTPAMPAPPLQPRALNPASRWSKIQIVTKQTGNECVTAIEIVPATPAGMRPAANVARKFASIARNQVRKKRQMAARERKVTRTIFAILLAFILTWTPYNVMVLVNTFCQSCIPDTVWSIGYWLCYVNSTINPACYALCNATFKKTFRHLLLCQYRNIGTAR

[5] = target: T3, Muscarinic acetylcholine receptor M1/M5 chimeric protein (Homo sapiens, UniProt P08912+P11229); test: Agonist activity at human M1/M5(o2) chimeric receptor expressed in A9 L cells assessed as stimulation of phosphoinositide hydrolysis; type: functional, cell-based, L929
T3 sequence (P11229 whole entry): T1 sequence (whole entry) with E185Q
T3 sequence (P08912 whole entry): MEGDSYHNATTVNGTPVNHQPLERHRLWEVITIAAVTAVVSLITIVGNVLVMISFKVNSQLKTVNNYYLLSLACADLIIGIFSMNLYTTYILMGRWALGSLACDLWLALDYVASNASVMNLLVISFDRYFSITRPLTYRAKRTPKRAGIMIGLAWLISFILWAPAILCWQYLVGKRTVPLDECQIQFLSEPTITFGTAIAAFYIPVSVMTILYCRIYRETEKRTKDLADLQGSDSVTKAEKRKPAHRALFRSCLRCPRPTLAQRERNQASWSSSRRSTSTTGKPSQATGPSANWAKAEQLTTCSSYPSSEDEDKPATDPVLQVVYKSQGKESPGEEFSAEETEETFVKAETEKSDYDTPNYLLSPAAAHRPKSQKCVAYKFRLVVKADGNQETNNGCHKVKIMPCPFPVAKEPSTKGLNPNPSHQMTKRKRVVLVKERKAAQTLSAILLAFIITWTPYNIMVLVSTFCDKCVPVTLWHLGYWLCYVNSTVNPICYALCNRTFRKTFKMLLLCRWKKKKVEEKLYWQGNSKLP

[6] = target: T3, Muscarinic acetylcholine receptor M1/M5 chimeric protein; test: Inhibition of [3H](R)-QNB binding to human M1/M5(o3) chimeric receptor expressed in A9 L cells; type: cell-based, A9L
[7] = target: Muscarinic acetylcholine receptor M1 (Homo sapiens, UniProt P11229, E170K); type: functional, cell-based, L929
[8] = tested on: Rattus norvegicus; test: Antipsychotic activity in Sprague-Dawley rat assessed as ability to reverse apomorphine effect on prepulse inhibition of the startle response at 3 mg/kg, sc; type: functional, organism-based; set-up: dose 3 mg/kg; outline: as §1
[9] = target: T4, Muscarinic acetylcholine receptor M3 (Homo sapiens, UniProt P20309); test: Antagonist activity at human M3 receptor assessed as inhibition of carbachol […]; conditions: read-out: pA2 (converted)
[10] = target: T3, Muscarinic acetylcholine receptor M1/M5 chimeric protein; test: Inhibition of [3H](R)-QNB binding to human M1/M5(o2o3) chimeric receptor expressed in A9 L cells; type: cell-based, A9L
[11] = target: T5, Muscarinic acetylcholine receptor M5 (Homo sapiens) (UniProt P08912); test: Agonist activity at human M5 receptor expressed in A9 L cells assessed as stimulation of phosphoinositide hydrolysis relative to carbachol; type: functional, cell-based; conditions: L929; outline: as §2
T5 sequence (whole entry): T3 sequence (P08912 whole entry)

[12] = target: T4, Muscarinic acetylcholine receptor M3; test: Agonist activity at human M3 receptor expressed in A9 L cells assessed as stimulation of phosphoinositide hydrolysis; type: functional, cell-based, L929
[13] = tested on: Rattus norvegicus; test: Antipsychotic activity in sc dosed Sprague-Dawley rat assessed as ability to reverse apomorphine effect on prepulse inhibition of the startle response; type: functional, organism-based; outline: as §1

T4 sequence (P20309 whole entry): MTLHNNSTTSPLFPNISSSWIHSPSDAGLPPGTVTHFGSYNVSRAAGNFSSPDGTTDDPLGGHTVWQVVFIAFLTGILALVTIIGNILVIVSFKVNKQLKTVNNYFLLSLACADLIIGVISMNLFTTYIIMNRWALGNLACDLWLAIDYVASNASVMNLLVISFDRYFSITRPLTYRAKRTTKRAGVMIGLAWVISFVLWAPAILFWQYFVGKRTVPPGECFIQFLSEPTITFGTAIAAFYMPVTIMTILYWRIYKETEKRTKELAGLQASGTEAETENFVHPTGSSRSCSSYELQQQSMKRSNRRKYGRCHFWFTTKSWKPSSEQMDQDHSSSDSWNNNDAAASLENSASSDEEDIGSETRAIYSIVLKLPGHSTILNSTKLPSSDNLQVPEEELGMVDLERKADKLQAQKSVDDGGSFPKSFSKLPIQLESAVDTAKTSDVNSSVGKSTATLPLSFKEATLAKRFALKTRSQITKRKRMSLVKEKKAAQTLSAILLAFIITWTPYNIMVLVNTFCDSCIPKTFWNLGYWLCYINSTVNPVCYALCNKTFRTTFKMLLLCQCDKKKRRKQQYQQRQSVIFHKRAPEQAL
Sequence of Muscarinic acetylcholine receptor M1 (Homo sapiens, UniProt P11229, E170K) (P11229 whole entry E170K): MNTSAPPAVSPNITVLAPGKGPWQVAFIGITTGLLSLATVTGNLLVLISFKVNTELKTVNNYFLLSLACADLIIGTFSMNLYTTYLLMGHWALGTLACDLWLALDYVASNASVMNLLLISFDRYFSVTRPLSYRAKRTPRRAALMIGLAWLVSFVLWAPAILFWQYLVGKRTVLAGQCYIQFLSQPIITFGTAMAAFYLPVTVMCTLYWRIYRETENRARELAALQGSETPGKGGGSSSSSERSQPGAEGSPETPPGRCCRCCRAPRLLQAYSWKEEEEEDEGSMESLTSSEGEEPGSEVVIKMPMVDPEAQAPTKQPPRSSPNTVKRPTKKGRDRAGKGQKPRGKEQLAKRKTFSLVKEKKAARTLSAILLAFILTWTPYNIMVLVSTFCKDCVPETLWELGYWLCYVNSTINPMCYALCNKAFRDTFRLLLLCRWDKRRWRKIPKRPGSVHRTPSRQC

Row | Compound | Activity [1] | EC50 [2] | Smax [3] | IC50 [4] | EC50 [5] | Ki [6] | EC50 [7] | Activity [8] | Kb [9] | Ki [10] | Activity [11] | EC50 [12] | Activity [13] | Smax [11]
1 | COc1nsnc1OCCOCCOCCOCCOc1nsnc1C1=CCCN(C)C1 | Active | 251 nM | 14% | 12.6 nM | 79.4 nM | 126 nM | 2000 nM | Active | 158 nM | 316 nM | inactive |  |  | 
2 | CCCCCCOc1nsnc1C1=CCCN(C)C1 [XANOMELINE] |  |  | 86% |  |  |  |  |  |  |  |  | 25100 nM | inactive | 43%
